Measured values as given in ChEMBL document CHEMBL4138116, “New bicyclic brominated furanones as potent autoinducer-2 quorum-sensing inhibitors against bacterial biofilm formation” (Eur J Med Chem, 2017).
The source made the active and inactive calls. The rule behind the calls is not given here.

How the values were obtained:
Fusobacterium nucleatum [1] = assay: Inhibition of Fusobacterium nucleatum ATCC 25586 AI-2 assessed as decrease in biofilm formation at 0.02 to 0.2 uM
THP-1 [2] = assay: Effect on host cell immune response in human THP1 cells assessed as upregulation of IL-8 mRNA expression at 2 uM after 24 hrs by RT-PCR method; type: ADME, cell-based; settings: thp-1, 24 h
Procedure, shortened: (§1)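 THP-1 cells (1 × 10^6 cells/well) or HGFs (2 × 10^5 cells/well) in 6-well plates were incubated 24 h at 37 °C with or without compound, with LPS as comparator. Total RNA (1 µg) was reverse-transcribed, and IL-6 and IL-8 mRNA were quantified by SYBR Green real-time PCR (40 cycles of 95 °C for 15 s and 60 °C for 1 min). Runs were done three times in triplicate.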

[3] = Effect on host cell immune response in human gingival fibroblasts assessed as upregulation of IL-8 mRNA expression at 2 uM after 24 hrs by RT-PCR method; type: ADME; procedure, shortened: as §1
Fusobacterium nucleatum [4] = assay: Inhibition of Fusobacterium nucleatum AI-2-mediated biofilm formation of Tannerella forsythia ATCC 43037 assessed as biofilm average depth at 2 uM incubated for 48 hrs under anaerobic condition by confocal laser scanning microscopic method (reference value: 5.29 um)
Fusobacterium nucleatum [5] = assay: Inhibition of Fusobacterium nucleatum AI-2-mediated biofilm formation of Porphyromonas gingivalis ATCC 33277 assessed as biofilm formation at 2 uM incubated for 48 hrs under anaerobic condition by crystal violet staining-based assay (reference value: 100%); set-up: scale not given: the % may be the effect or the level left
Procedure, shortened: (§2)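 Crystal-violet biofilm assay on glass slips in 24-well plates with 10% (v/v) F. nucleatum AI-2 and compound at 0.002–2 mM. Inocula were F. nucleatum 2 × 10^7, P. gingivalis 2 × 10^8 and T. forsythia 2 × 10^8 bacteria/mL, held 48 h anaerobically (10% H2, 10% CO2, 80% N2). Slips were washed three times with PBS, stained with 1% crystal violet for 10 min, destained with acetone–alcohol (20:80) and read at A595.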

Fusobacterium nucleatum [6] = assay: Inhibition of Fusobacterium nucleatum AI-2-mediated biofilm formation of Fusobacterium nucleatum ATCC 25586 assessed as biofilm average depth at 2 uM incubated for 48 hrs under anaerobic condition by confocal laser scanning microscopic method (reference value: 5.37 um)
[7] = Cytotoxicity against human gingival fibroblasts assessed as effect on cell viability at 2 uM incubated for 24 hrs by CCK8 assay
Procedure, shortened: (§3)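 Cells in 96-well plates were exposed to compound for 24 h, with viability read by CCK-8 against a non-treated control. THP-1 (RPMI 1640, 10% FBS) was seeded at 1 × 10^5 cells/well and treated directly. HGFs (DMEM, 10% FBS) at 2 × 10^4 and HOK-16B (keratinocyte basal medium) at 5 × 10^4 cells/well were treated after reaching 85% confluence. Runs were done three times in triplicate.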

[8] = Cytotoxicity against human HOK16B assessed as effect on cell viability at 2 uM incubated for 24 hrs by CCK8 assay; procedure, shortened: as §3
Fusobacterium nucleatum [9] = assay: Inhibition of Fusobacterium nucleatum ATCC 25586 planktonic growth at […] incubated for 48 hrs under anaerobic condition by spectrophotometric method; type: organism-based
Procedure, shortened: (§4)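 F. nucleatum, P. gingivalis or T. forsythia were grown planktonically for 48 h at 37 °C under anaerobic conditions with compound at 2 mM. Growth was monitored by absorbance at 600 nm.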

Vibrio harveyi = assay: Effect on Vibrio harveyi BB170 planktonic growth at 2 incubated for 9 hrs under aerobic condition by spectrophotometric method; set-up: concentration or dose not given beside the values; settings: in vitro
Porphyromonas gingivalis = assay: Inhibition of Porphyromonas gingivalis ATCC 33277 planktonic growth at […] incubated for 48 hrs under anaerobic condition by spectrophotometric method; type: organism-based; procedure, shortened: as §4
Fusobacterium nucleatum [10] = assay: Inhibition of Fusobacterium nucleatum AI-2-mediated biofilm formation of Porphyromonas gingivalis ATCC 33277 assessed as biofilm biomass at 2 uM incubated for 48 hrs under anaerobic condition by confocal laser scanning microscopic method (reference value: 3.73 um'3/um'2)
THP-1 [11] = assay: Effect on host cell immune response in human THP1 cells assessed as upregulation of IL-6 mRNA expression at 2 uM after 24 hrs by RT-PCR method; type: ADME, cell-based; settings: thp-1, 24 h; procedure, shortened: as §1
Fusobacterium nucleatum [12] = assay: Inhibition of Fusobacterium nucleatum ATCC 25586 AI-2 assessed as decrease in biofilm formation at 0.2 to 2 uM
THP-1 [13] = assay: Cytotoxicity against human THP1 cells assessed as effect on cell viability at 2 uM incubated for 24 hrs by CCK8 assay; type: cell-based; settings: thp-1, 24 h; procedure, shortened: as §3
Fusobacterium nucleatum [14] = assay: Inhibition of Fusobacterium nucleatum AI-2-mediated biofilm formation of Fusobacterium nucleatum ATCC 25586 assessed as biofilm biomass at 2 uM incubated for 48 hrs under anaerobic condition by confocal laser scanning microscopic method (reference value: 2.99 um'3/um'2)
Tannerella forsythia = assay: Inhibition of Tannerella forsythia ATCC 43037 planktonic growth at […] incubated for 48 hrs under anaerobic condition by spectrophotometric method; type: organism-based; procedure, shortened: as §4
Fusobacterium nucleatum [15] = assay: Inhibition of Fusobacterium nucleatum AI-2-mediated biofilm formation of Porphyromonas gingivalis ATCC 33277 assessed as biofilm average depth at 2 uM incubated for 48 hrs under anaerobic condition by confocal laser scanning microscopic method (reference value: 4.87 um)
Fusobacterium nucleatum [16] = assay: Inhibition of Fusobacterium nucleatum AI-2-mediated biofilm formation of Tannerella forsythia ATCC 43037 assessed as biofilm biomass at 2 uM incubated for 48 hrs under anaerobic condition by confocal laser scanning microscopic method (reference value: 4.05 um'3/um'2)
Fusobacterium nucleatum [17] = assay: Inhibition of Fusobacterium nucleatum AI-2-mediated biofilm formation of Tannerella forsythia ATCC 43037 assessed as biofilm formation at 2 uM incubated for 48 hrs under anaerobic condition by crystal violet staining-based assay (reference value: 100%); set-up: scale not given: the % may be the effect or the level left; procedure, shortened: as §2
Fusobacterium nucleatum [18] = assay: Inhibition of Fusobacterium nucleatum AI-2-mediated biofilm formation of Fusobacterium nucleatum ATCC 25586 assessed as biofilm formation at 2 uM incubated for 48 hrs under anaerobic condition by crystal violet staining-based assay (reference value: 100%); set-up: scale not given: the % may be the effect or the level left; procedure, shortened: as §2
[19] = Effect on host cell immune response in human gingival fibroblasts assessed as upregulation of IL-6 mRNA expression at 2 uM after 24 hrs by RT-PCR method; type: ADME; procedure, shortened: as §1

In the case of `CCCCOc1cccc2c1C(=O)OC2=C(Br)Br`, the inhibition (Fusobacterium nucleatum [1]) is reported as “inactive”.

In the case of `CCCOc1cccc2c1C(=O)OC2=C(Br)Br`, the inhibition (Fusobacterium nucleatum [1]) is reported as “inactive”.

For `CCCCCOc1ccc2c(c1)C(=C(Br)Br)OC2=O`, the inhibition (Fusobacterium nucleatum [1]) was “inactive”.

With `CCOc1cccc2c1C(=O)OC2=C(Br)Br` the inhibition (Fusobacterium nucleatum [1]) was “inactive”.

With `O=C1OC(=C(Br)Br)C2CCCC12` (stereo unspecified) the Activity (THP-1 [2]) was “Non-Toxic”, the Activity [3] was “Non-Toxic” and the Activity (Fusobacterium nucleatum [4]) was 2.27 µm. The Activity (Fusobacterium nucleatum [5]) was 48.4%, the Activity (Fusobacterium nucleatum [6]) was 1.82 µm and the inhibition (Fusobacterium nucleatum [1]) was “Active”. The Activity [7] was “Non-Toxic”, the Activity [8] was “Non-Toxic” and the “growth inhibition (GI)” value (Fusobacterium nucleatum [9]) was “Non-Toxic”. For the same compound, the Activity (Vibrio harveyi) was “Non-Toxic”, the “growth inhibition (GI)” value (Porphyromonas gingivalis) was “Non-Toxic” and the Activity (Fusobacterium nucleatum [10]) was 0.31 um3/um2. For the same compound, the Activity (THP-1 [11]) was “Non-Toxic”, the inhibition (Fusobacterium nucleatum [12]) was “Active” and the Activity (THP-1 [13]) was “Non-Toxic”. For the same compound, the Activity (Fusobacterium nucleatum [14]) was 0.39 um3/um2, the “growth inhibition (GI)” value (Tannerella forsythia) was “Non-Toxic” and the Activity (Fusobacterium nucleatum [15]) was 2.05 µm. The Activity (Fusobacterium nucleatum [16]) was 0.93 um3/um2, the Activity (Fusobacterium nucleatum [17]) was 57.8% and the Activity (Fusobacterium nucleatum [18]) was 38.8%. The Activity [19] was “Non-Toxic”.

In the case of `Cc1cccc2c1C(=O)OC2=C(Br)Br`, the Activity (THP-1 [2]) is reported as “Non-Toxic”, the Activity [3] is reported as “Non-Toxic” and the Activity (Fusobacterium nucleatum [4]) is reported as 2.41 µm. For the same compound, the Activity (Fusobacterium nucleatum [5]) was 29.3%, the Activity (Fusobacterium nucleatum [6]) was 1.72 µm and the inhibition (Fusobacterium nucleatum [1]) was “Active”. The Activity [7] was “Non-Toxic”, the Activity [8] was “Non-Toxic” and the “growth inhibition (GI)” value (Fusobacterium nucleatum [9]) was “Non-Toxic”. For the same compound, the Activity (Vibrio harveyi) was “Non-Toxic”, the “growth inhibition (GI)” value (Porphyromonas gingivalis) was “Non-Toxic” and the Activity (Fusobacterium nucleatum [10]) was 0.27 um3/um2. For the same compound, the Activity (THP-1 [11]) was “Non-Toxic”, the Activity (THP-1 [13]) was “Non-Toxic” and the Activity (Fusobacterium nucleatum [14]) was 0.32 um3/um2. For the same compound, the “growth inhibition (GI)” value (Tannerella forsythia) was “Non-Toxic”, the Activity (Fusobacterium nucleatum [15]) was 1.97 µm and the Activity (Fusobacterium nucleatum [16]) was 0.88 um3/um2. The Activity (Fusobacterium nucleatum [17]) was 53.5%, the Activity (Fusobacterium nucleatum [18]) was 33.2% and the Activity [19] was “Non-Toxic”.

For `Cc1ccc2c(c1)C(=C(Br)Br)OC2=O`, the Activity (THP-1 [2]) was “Non-Toxic”, the Activity [3] was “Non-Toxic” and the Activity (Fusobacterium nucleatum [4]) was 1.94 µm. The Activity (Fusobacterium nucleatum [5]) was 34.7%, the Activity (Fusobacterium nucleatum [6]) was 1.87 µm and the inhibition (Fusobacterium nucleatum [1]) was “Active”. The Activity [7] was “Non-Toxic”, the Activity [8] was “Non-Toxic” and the “growth inhibition (GI)” value (Fusobacterium nucleatum [9]) was “Non-Toxic”. The Activity (Vibrio harveyi) was “Non-Toxic”, the “growth inhibition (GI)” value (Porphyromonas gingivalis) was “Non-Toxic” and the Activity (Fusobacterium nucleatum [10]) was 0.29 um3/um2. The Activity (THP-1 [11]) was “Non-Toxic”, the Activity (THP-1 [13]) was “Non-Toxic” and the Activity (Fusobacterium nucleatum [14]) was 0.38 um3/um2. The “growth inhibition (GI)” value (Tannerella forsythia) was “Non-Toxic”, the Activity (Fusobacterium nucleatum [15]) was 2.05 µm and the Activity (Fusobacterium nucleatum [16]) was 0.59 um3/um2. For the same compound, the Activity (Fusobacterium nucleatum [17]) was 33.5%, the Activity (Fusobacterium nucleatum [18]) was 32.1% and the Activity [19] was “Non-Toxic”.

In the case of `O=C1OC(=C(Br)Br)C2CCCCC12` (stereo unspecified), the inhibition (Fusobacterium nucleatum [1]) is reported as “inactive”.

For `CCOc1ccc2c(c1)C(=C(Br)Br)OC2=O`, the inhibition (Fusobacterium nucleatum [1]) was “inactive”.

For `CCCOc1ccc2c(c1)C(=C(Br)Br)OC2=O`, the inhibition (Fusobacterium nucleatum [1]) was “inactive”.

For `O=C1OC(=C(Br)Br)c2ccccc21`, the inhibition (Fusobacterium nucleatum [1]) was “inactive” and the inhibition (Fusobacterium nucleatum [12]) was “Active”.

In the case of `CCCCCOc1cccc2c1C(=O)OC2=C(Br)Br`, the inhibition (Fusobacterium nucleatum [1]) is reported as “inactive”.

For `O=C1C=C(Br)/C(=C/Br)O1`, the Activity (THP-1 [2]) was “Toxic”, the Activity [3] was “Toxic” and the Activity (Fusobacterium nucleatum [4]) was 2.18 µm. For the same compound, the Activity (Fusobacterium nucleatum [5]) was 39.2%, the Activity (Fusobacterium nucleatum [6]) was 2.02 µm and the inhibition (Fusobacterium nucleatum [1]) was “Active”. The Activity (Vibrio harveyi) was “Toxic”, the Activity (Fusobacterium nucleatum [10]) was 0.3 um3/um2 and the Activity (THP-1 [11]) was “Toxic”. It also gave an Activity (Fusobacterium nucleatum [14]) of 0.42 um3/um2, an Activity (Fusobacterium nucleatum [15]) of 2.05 µm and an Activity (Fusobacterium nucleatum [16]) of 0.77 um3/um2. The Activity (Fusobacterium nucleatum [17]) was 47.4% and the Activity (Fusobacterium nucleatum [18]) was 55.6%.

In the case of `CCCCOc1ccc2c(c1)C(=C(Br)Br)OC2=O`, the inhibition (Fusobacterium nucleatum [1]) is reported as “inactive”.

For `O=C1OC(=C(Br)Br)C2=C1CCC2`, the inhibition (Fusobacterium nucleatum [1]) was “inactive”.

For `O=C1OC(=C(Br)Br)C2=C1CCCC2`, the inhibition (Fusobacterium nucleatum [1]) was “inactive”.
